Measurements published in ChEMBL document CHEMBL1144435, “Effects of positional and geometrical isomerism on the biological activity of some novel oxazolidinones” (2005).
Values after ≈ are worked out from the molar mass of the structure shown.

Experiments:
Enterococcus faecium = experiment: In vitro minimum inhibitory concentration against vancomycin-resistant Enterococcus faecium NCTC 12202; type: functional
How it was run: (§1)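 Broth microdilution per NCCLS guidelines. Doubling dilutions from 32-1 µg/mL in Mueller Hinton medium. Final inoculum 1-5 × 10^5 cfu/mL. Plates incubated overnight in ambient air at 35 °C. Linezolid and streptomycin run as controls.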

Enterococcus faecalis [1] = experiment: In vitro minimum inhibitory concentration against Enterococcus faecalis ATCC 29212; type: functional; how it was run: as §1
Enterococcus faecalis [2] = experiment: In vitro minimum inhibitory concentration against vancomycin-resistant Enterococcus faecalis NCTC 12201; type: functional; how it was run: as §1
Staphylococcus aureus [3] = experiment: In vitro minimum inhibitory concentration of compound against Methicillin-resistant Staphylococcus aureus ATCC 33591
[4] = system: Mycolicibacterium smegmatis; experiment: In vitro minimum inhibitory concentration of compound against Mycobacterium smegmatis MTCC 006; type: functional
Staphylococcus aureus [5] = experiment: In vitro minimum inhibitory concentration of compound against Staphylococcus aureus ATCC 49951 (Smith); type: functional; how it was run: as §1
Staphylococcus aureus [6] = experiment: In vitro minimum inhibitory concentration of compound against Methicillin-sensitive Staphylococcus aureus ATCC 29213; type: functional; how it was run: as §1

| Structure (SMILES) | MIC (Enterococcus faecium) | MIC (Enterococcus faecalis [1]) | MIC (Enterococcus faecalis [2]) | MIC (Staphylococcus aureus [3]) | MIC [4] | MIC (Staphylococcus aureus [5]) | MIC (Staphylococcus aureus [6]) |
| --- | --- | --- | --- | --- | --- | --- | --- |
| CC(=O)NC[C@H]1CN(c2ccc(/C=C(\C#N)n3nc4ccccc4n3)cc2)C(=O)O1 | 8 µg/mL (≈ 19.9 µM) | 8 µg/mL (≈ 19.9 µM) | 8 µg/mL (≈ 19.9 µM) | 8 µg/mL (≈ 19.9 µM) | > 32 µg/mL | 8 µg/mL (≈ 19.9 µM) | 8 µg/mL (≈ 19.9 µM) |
| CC(=O)NC[C@H]1CN(c2ccc(/C=C(\C#N)n3nnc4ccccc43)cc2)C(=O)O1 | 32 µg/mL (≈ 79.5 µM) | 32 µg/mL (≈ 79.5 µM) | 32 µg/mL (≈ 79.5 µM) | 16 µg/mL (≈ 39.8 µM) | > 32 µg/mL | 16 µg/mL (≈ 39.8 µM) | 16 µg/mL (≈ 39.8 µM) |
| CN[C@@H]1[C@H](O[C@H]2[C@H](O[C@H]3[C@H](O)[C@@H](O)[C@H](N=C(N)N)[C@@H](O)[C@@H]3N=C(N)N)O[C@@H](C)[C@]2(O)C=O)O[C@@H](CO)[C@H](O)[C@H]1O [STREPTOMYCIN] | 32 µg/mL (≈ 55 µM) | > 32 µg/mL | > 32 µg/mL | > 32 µg/mL | 0.5 µg/mL (≈ 0.86 µM) | 2 µg/mL (≈ 3.44 µM) | 4 µg/mL (≈ 6.88 µM) |
| CC(=O)NC[C@H]1CN(c2ccc(/C=C(\C#N)n3cnc4ccccc43)cc2)C(=O)O1 | 32 µg/mL (≈ 79.7 µM) | 32 µg/mL (≈ 79.7 µM) | 32 µg/mL (≈ 79.7 µM) | 16 µg/mL (≈ 39.9 µM) | > 32 µg/mL | 16 µg/mL (≈ 39.9 µM) | 16 µg/mL (≈ 39.9 µM) |
| CC(=O)NC[C@H]1CN(c2ccc(/C=C(\C#N)c3nc4ccccc4o3)cc2)C(=O)O1 | > 32 µg/mL | > 32 µg/mL | > 32 µg/mL |  | > 32 µg/mL | > 32 µg/mL | > 32 µg/mL |
| CC(=O)NC[C@H]1CN(c2ccc(N3CCOCC3)c(F)c2)C(=O)O1 [LINEZOLID] | 2 µg/mL (≈ 5.93 µM) |  |  |  | 2 µg/mL (≈ 5.93 µM) |  |  |
| CC(=O)NC[C@H]1CN(c2ccc(/C=C(\C#N)n3nc4ccccc4n3)c(F)c2)C(=O)O1 | 32 µg/mL (≈ 76.1 µM) | 32 µg/mL (≈ 76.1 µM) | 32 µg/mL (≈ 76.1 µM) | 16 µg/mL (≈ 38.1 µM) | > 32 µg/mL | 16 µg/mL (≈ 38.1 µM) | 8 µg/mL (≈ 19 µM) |
| CC(=O)NC[C@H]1CN(c2ccc(/C=C(\C#N)c3nc4ccccc4s3)cc2)C(=O)O1 | > 32 µg/mL | > 32 µg/mL | > 32 µg/mL |  | > 32 µg/mL | > 32 µg/mL | > 32 µg/mL |
| CC(=O)NC[C@H]1CN(c2ccc(/C=C(\C#N)c3nc4ccccc4n3C)cc2)C(=O)O1 | > 32 µg/mL | > 32 µg/mL | > 32 µg/mL |  | > 32 µg/mL | > 32 µg/mL | > 32 µg/mL |
| CC(=O)NC[C@H]1CN(c2ccc(/C=C(\C#N)c3nc4ccccc4[nH]3)cc2)C(=O)O1 | > 32 µg/mL | > 32 µg/mL | > 32 µg/mL |  | > 32 µg/mL | > 32 µg/mL | > 32 µg/mL |
| CC(=O)NC[C@H]1CN(c2ccc(/C=C(/C#N)n3nnc4ccccc43)cc2)C(=O)O1 | > 32 µg/mL | > 32 µg/mL | > 32 µg/mL | > 32 µg/mL | > 32 µg/mL | > 32 µg/mL | > 32 µg/mL |
| C/C(S)=N/C[C@H]1CN(c2ccc(/C=C(\C#N)n3nc4ccccc4n3)cc2)C(=O)O1 | 4 µg/mL (≈ 9.56 µM) | 4 µg/mL (≈ 9.56 µM) | 4 µg/mL (≈ 9.56 µM) | 2 µg/mL (≈ 4.78 µM) | > 32 µg/mL | 2 µg/mL (≈ 4.78 µM) | 2 µg/mL (≈ 4.78 µM) |
